In publication PMC3793218 (Scientific Reports, 2013):

Tests used:
human UGT1A1 [1] = molecular target: T1, human UGT1A1 (Homo sapiens, UniProt P22309); test: Inhibition of estradiol 3-O-glucuronidation in the UGT1A1 recombinant system; type: biochemical; settings: for Inhibitory pattern against estradiol 3-O-glucuronidation: Recombinant UGT1A1, Dixon plot; for Inhibition of UGT1A1 activity: UGT1A1 recombinant system, 50 μM fatty acid
T1 sequence (P22309 26-533): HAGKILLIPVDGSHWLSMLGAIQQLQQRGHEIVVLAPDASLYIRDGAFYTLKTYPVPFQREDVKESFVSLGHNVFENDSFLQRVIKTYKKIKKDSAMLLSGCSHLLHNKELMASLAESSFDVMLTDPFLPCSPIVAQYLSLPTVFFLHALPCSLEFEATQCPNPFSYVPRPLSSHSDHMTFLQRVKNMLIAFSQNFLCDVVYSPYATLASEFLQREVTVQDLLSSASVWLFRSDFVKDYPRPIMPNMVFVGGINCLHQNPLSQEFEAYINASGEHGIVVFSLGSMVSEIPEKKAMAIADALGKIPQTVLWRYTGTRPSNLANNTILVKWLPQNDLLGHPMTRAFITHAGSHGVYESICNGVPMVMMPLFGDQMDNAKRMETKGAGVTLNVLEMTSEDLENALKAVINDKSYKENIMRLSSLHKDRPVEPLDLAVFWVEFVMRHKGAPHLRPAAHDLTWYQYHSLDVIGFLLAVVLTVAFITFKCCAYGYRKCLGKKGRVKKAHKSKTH
Outline: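 Recombinant UGT1A1 Supersomes (0.25 mg/ml) were used in 50 mM Tris-HCl pH 7.4, 10 mM MgCl2, 25 μg/ml alamethicin and 2 mM UDPGA, with test fatty acid at 1–50 μM, 3-min preincubation, and 30 min at 37°C. For IC50, estradiol was 10 μM, runs were duplicate, and values came from linear regression. For Ki, estradiol was 5, 10 or 20 μM with Dixon plot. Product measured by HPLC-fluorescence against authentic standard.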

[2] = system: UGT1A1 activity in human small intestine microsomes; test: Inhibition of estradiol 3-O-glucuronidation in human small intestine microsomes; type: biochemical; settings: Human small intestine microsomes; Dixon plot
Outline: (§1)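 Microsomes from human liver or small intestine (0.25 mg/ml) were incubated with 50 mM Tris-HCl pH 7.4, 10 mM MgCl2, 25 μg/ml alamethicin, 2 mM UDPGA, estradiol at 5, 10 or 20 μM, and test fatty acid at 1–50 μM. After 3-min preincubation at 37°C, UDPGA was added to start; 30 min at 37°C; cold methanol stop. Glucuronide measured by HPLC-fluorescence (ex 280/em 310 nm); Dixon plot gave inhibition type and Ki.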

UGT1A1 = test: as above; type: biochemical; settings: human, human small intestine microsomes; for activity at 30 min, 50 μM: pH 7.4, probe estradiol (10 μM; estradiol 3-O-glucuronide formation)
Outline: as §1

[3] = molecular target: T2, UGT1A1 activity in human liver microsomes (Homo sapiens, UniProt P22309); test: Inhibition of estradiol 3-O-glucuronidation in human liver microsomes; type: biochemical; settings: for Inhibitory pattern against estradiol 3-O-glucuronidation: Human liver microsomes, Dixon plot
T2 sequence (P22309 26-533): T1 sequence (P22309 26-533)
Outline: as §1

[4] = system: bilirubin clearance by UGT1A1; test: Estimated ratio of intrinsic clearance; settings: Equation 4; DHA concentration in human breast milk around 60 μM
hUGT1 mice = type: in vivo; settings: neonatal hUGT1 mice; oral 10 mg/kg at 12 days after birth; 48 hours after treatment; control increase 2.3 ± 3.2 mg/dL
human UGT1A1 [5] = molecular target: T1, human UGT1A1; settings: read-out: Km value of bilirubin glucuronidation; cited from earlier work

CCCCC/C=C\C/C=C\C/C=C\C/C=C\CCCC(=O)O [Arachidonic acid]
IC50 (human UGT1A1 [1]): 22.7 µM

CC/C=C\C/C=C\C/C=C\C/C=C\C/C=C\C/C=C\CCC(=O)O [DHA, docosahexaenoic acid]
Inhibitory pattern against estradiol 3-O-glucuronidation [2]: non-competitive
Ki at 30 min (UGT1A1; pH 7.4): 5.2 µM
Ki [3]: 4.3 µM
Inhibitory pattern against estradiol 3-O-glucuronidation [3]: non-competitive
R value (ratio of intrinsic clearance in presence and absence of inhibitor) [4]: 0.08
Increase of serum bilirubin levels from 12 days to 14 days after birth (hUGT1 mice): 6.6 mg/dL
IC50 (human UGT1A1 [1]): 11.6 µM
Ki (human UGT1A1 [1]): 1.8 µM
Inhibitory pattern against estradiol 3-O-glucuronidation (human UGT1A1 [1]): non-competitive

CC/C=C\C/C=C\C/C=C\C/C=C\C/C=C\CCCC(=O)O [EPA, eicosapentaenoic acid]
IC50 (human UGT1A1 [1]): 19.9 µM

CCCCC/C=C\C/C=C\CCCCCCCC(=O)O [Linoleic acid]
activity at 30 min, 50 μM (UGT1A1): > 80%
Ki [3]: 24 µM
Inhibitory pattern against estradiol 3-O-glucuronidation [3]: non-competitively
IC50 (human UGT1A1 [1]): 33.1 µM
Ki (human UGT1A1 [1]): 22.1 µM
Inhibitory pattern against estradiol 3-O-glucuronidation (human UGT1A1 [1]): non-competitively

CCCCCCCC/C=C\CCCCCCCC(=O)O [Oleic acid]
activity at 30 min, 50 μM (UGT1A1): > 80%
Ki [3]: 29.3 µM
Inhibitory pattern against estradiol 3-O-glucuronidation [3]: non-competitively
IC50 (human UGT1A1 [1]): 31.6 µM
Ki (human UGT1A1 [1]): 23.4 µM
Inhibitory pattern against estradiol 3-O-glucuronidation (human UGT1A1 [1]): non-competitively

CCCCCC/C=C\CCCCCCCC(=O)O [Palmitoleic acid]
IC50 (human UGT1A1 [1]): 37.1 µM

CCCCCCCCCCCCCCCCCCCC(=O)O [arachidic acid]
IC50 (human UGT1A1 [1]): > 50 µM
Inhibition of UGT1A1 activity (human UGT1A1 [1]): not inhibited at all

CCCCCCCCCCCCCCCCCCCCCC(=O)O [behenic acid]
IC50 (human UGT1A1 [1]): > 50 µM
Inhibition of UGT1A1 activity (human UGT1A1 [1]): not inhibited at all

C=CC1=C(C)/C(=C/c2[nH]c(Cc3[nH]c(/C=C4\NC(=O)C(C)=C4C=C)c(C)c3CCC(=O)O)c(CCC(=O)O)c2C)NC1=O [bilirubin]
Km (human UGT1A1 [5]): ~2 µM

CCCCCCCCCC(=O)O [decanoic acid]
IC50 (human UGT1A1 [1]): > 50 µM

CCCCCCCCCCCC(=O)O [lauric acid]
Inhibition of UGT1A1 activity (human UGT1A1 [1]): not inhibited at all

CCCCCCCCCCCCCCCCCCCCCCCC(=O)O [lignoceric acid]
Inhibition of UGT1A1 activity (human UGT1A1 [1]): not inhibited at all

CCCCCCCCCCCCCC(=O)O [myristic acid]
IC50 (human UGT1A1 [1]): > 50 µM
Inhibition of UGT1A1 activity (human UGT1A1 [1]): not inhibited at all

CCCCCCCCCCCCCCCC(=O)O [palmitic acid]
IC50 (human UGT1A1 [1]): > 50 µM
Inhibition of UGT1A1 activity (human UGT1A1 [1]): not inhibited at all

CCCCCCCCCCCCCCCCCC(=O)O [stearic acid]
IC50 (human UGT1A1 [1]): > 50 µM
